# Measured values: article PMC3983135 (Bioconjugate Chemistry, 2014)
# “And” between values parts separate entries of the source, which are not always exact repeats. Equal values may be shown once.
# Assay: CRRL conjugation kinetics of BQ with methoxyamine by UV–vis spectroscopy
# Type: physicochemical
# Conditions: PBS, room temperature
# Method in brief: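 BQ (200 μM) was reacted with excess methoxyamine (100 mM and other concentrations) in Dulbecco's PBS at room temperature. Readings were taken in quartz cells, starting immediately after mixing. Repeated UV-vis spectra tracked BQ at 248 nm and QO at 320 nm. Both traces were fitted to pseudo-first-order exponentials to give k′, and the slope of k′ versus [methoxyamine] gave the second-order rate constant.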
smiles,measurement,setting,value
"O=C1C=CC(=O)C=C1 [BQ, benzoquinone]",pseudo-first-order k′ of conversion of BQ to QO,"BQ 200 μM, methoxyamine 100 mM, UV–vis (248 and 320 nm)",4.2 × 10^–3 s^–1
same,second-order rate constant k for CRRL conjugation (BQ with CH3ONH2 to QO),"from plot of k′ versus [methoxyamine], UV–vis",3.4 × 10^–2 (±6.5 × 10^–4) M^–1s^–1 and 3.41 × 10^–2 (±6.5 × 10^–4) M^–1s^–1
